This passage reports MIC and inhibition results from ChEMBL document CHEMBL1833930, “Synthesis and biological activities of triazole derivatives as inhibitors of InhA and antituberculosis agents” (2011).

≈ marks a conversion by molar mass, not a printed value. A value given as a limit tells only on which side of the number the result lay.

The MIC is the least concentration at which growth counts as inhibited. As a reminder, the inhibition is the drop in the measured response relative to a control, in per cent. Lower therefore signals a weak effect.

For assay [1], the system named is Mycobacterium tuberculosis. Nature of the assay: Antimycobacterial activity against Mycobacterium tuberculosis H37Rv by twofold dilution method. Type of assay: functional. In a few lines: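 Single colony inoculated into complete Middlebrook 7H9 and grown at 37 °C to exponential phase (~10⁸ CFU/mL, OD600 0.8–1.0). Diluted to ~10⁷ CFU/mL, then streaked onto plates with two-fold serial compound dilutions. MIC was the lowest concentration inhibiting growth. Three independent repeats.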

Assay [2] addresses T1, Enoyl-[acyl-carrier-protein] reductase [NADH] (Mycobacterium tuberculosis) (UniProt P9WGR1).
T1 sequence (whole entry): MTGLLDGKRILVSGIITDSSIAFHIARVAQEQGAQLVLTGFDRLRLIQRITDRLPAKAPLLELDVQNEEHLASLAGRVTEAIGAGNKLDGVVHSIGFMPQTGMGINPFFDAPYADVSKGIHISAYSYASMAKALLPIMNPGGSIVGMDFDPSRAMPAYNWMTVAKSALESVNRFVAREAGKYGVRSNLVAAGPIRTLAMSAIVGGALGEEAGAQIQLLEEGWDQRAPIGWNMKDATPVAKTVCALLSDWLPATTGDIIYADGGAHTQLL
The assay can be described thus: Inhibition of Mycobacterium tuberculosis InhA expressed in Escherichia coli BL21 using trans-2-dodecenoyl-Coenzyme A as substrate at 50 uM by spectrophotometry. In a few lines: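 Recombinant M. tuberculosis InhA was expressed in E. coli with 1 mM IPTG overnight at 20 °C. It was purified on Ni-NTA and desalted into 30 mM PIPES pH 6.8, 150 mM NaCl. Reactions ran in buffer at pH 6.8 with 150 mM NaCl. Controls were run identically without inhibitor.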

`c1ccc(Cc2cn(Cc3ccccc3)nn2)cc1`: the MIC in assay [1] was 201 µM (≈ 50 µg/mL).

`O=C(Cc1ccccc1)c1cn(CC2CCCCC2)nn1` showed an inhibition in assay [2] of 12%. This molecule also registered an MIC in assay [1] of 88.2 µM (≈ 25 µg/mL).

`c1ccc(CCc2cn(Cc3ccccc3)nn2)cc1` gave an inhibition in assay [2] of 15%. Besides, the lowest concentration to inhibit growth in assay [1] (MIC) was 94.9 µM (≈ 25 µg/mL). `O=C(Cc1ccc(Cl)cc1Cl)c1cn(Cc2ccccc2)nn1` yielded an MIC in assay [1] of 289 µM (≈ 100 µg/mL).

The molecule `COc1cccc(Cn2cc(C(=O)Cc3ccc(Cl)cc3Cl)nn2)c1` displayed an MIC in assay [1] of 13.3 µM (≈ 5 µg/mL). Same read-out and setting: the same measure for `O=C(Cc1ccccc1)c1cn(Cc2ccc([N+](=O)[O-])cc2)nn1`: 310 µM (≈ 100 µg/mL); for `COc1cc(Cn2cc(C(=O)Cc3ccccc3)nn2)cc(OC)c1`: over 296 µM. The same measure, in the same setting: in the case of `CCCCCCCCn1cc(C(=O)Cc2ccc(Cl)cc2Cl)nn1` it was 27.2 µM (≈ 10 µg/mL); in that of `CCCCCCCCn1cc(C(O)Cc2ccc(Cl)cc2Cl)nn1` (racemic), 67.5 µM (≈ 25 µg/mL). Regarding `CCCCCCCCn1cc(C(=O)Cc2ccccc2)nn1`, the inhibition in assay [2] turned out to be 25%. The molecule further gave a minimal inhibitory concentration (MIC) in assay [1] of 83.5 µM (≈ 25 µg/mL). Turning to `Cc1cc(C)cc(Cn2cc(C(=O)Cc3ccc(Cl)cc3Cl)nn2)c1`, the MIC in assay [1] turned out to be 267 µM (≈ 100 µg/mL). The same measure, in the same setting: in the case of `Oc1cc(Cl)ccc1Oc1ccc(Cl)cc1Cl` [TRICLOSAN] it was 34.5 µM (≈ 9.99 µg/mL); in that of `c1ccc(Cn2cc(-c3ccccc3)nn2)cc1`, over 425 µM.

On to `COc1cccc(Cn2cc(C(=O)Cc3ccccc3)nn2)c1`, for which, in assay [2], the inhibition amounted to 10%. Moreover, the MIC in assay [1] is 81.3 µM (≈ 25 µg/mL). `Cc1cc(C)cc(Cn2cc(CCc3ccccc3)nn2)c1`: in assay [2], the inhibition came out at 11%. For the same molecule, in assay [1], the MIC was 34.3 µM (≈ 9.99 µg/mL). Consider `CCCCCCCCn1cc(CCc2ccccc2)nn1`, for which, in assay [2], the inhibition was determined as 46%. Further, inhibition of growth in assay [1] (MIC) required 35 µM (≈ 9.99 µg/mL). On the same counts, the results for `Cc1cc(C)cc(Cn2cc(C(=O)Cc3ccccc3)nn2)c1` are 10% and over 327 µM. As for `CCCCCCCCn1cc(C(O)Cc2ccccc2)nn1` (racemic), the MIC in assay [1] came out at 33.2 µM (≈ 10 µg/mL). As to `CCCCCCCCCn1cc(CCc2ccccc2)nn1`, the inhibition in assay [2] came to 58%. Besides, in assay [1], it took 16.7 µM (≈ 5 µg/mL) to inhibit growth (MIC).

In the case of `O=C(Cc1ccc(Cl)cc1Cl)c1cn(Cc2ccc([N+](=O)[O-])cc2)nn1`, the MIC in assay [1] came out at 256 µM (≈ 100 µg/mL). `CCCCCCCCCCCCn1cc(CCc2ccccc2)nn1`: in assay [2], the inhibition was determined as 40%. For the same molecule, the MIC in assay [1] was at most 5.9 µM. The molecule `c1ccc(CCc2cn(CC3CCCCC3)nn2)cc1` registered an MIC in assay [1] of 186 µM (≈ 50 µg/mL). On to `O=C(Cc1ccccc1)c1cn(Cc2ccccc2)nn1`, for which, in assay [2], the inhibition worked out at 13%. This molecule gave a minimum inhibitory concentration (MIC) in assay [1] of 361 µM (≈ 100 µg/mL). Consider `COc1cc(Cn2cc(C(=O)Cc3ccc(Cl)cc3Cl)nn2)cc(OC)c1`, for which the MIC in assay [1] amounted to 246 µM (≈ 100 µg/mL).
